What was measured:
[1] = target: Sodium channel protein type 10 subunit alpha (Mus musculus, UniProt Q6QIY3); experiment: Inhibition of mouse recombinant Nav1.8 channel expressed in HEK293 cells by isotopic efflux assay; assay type: cell-based
[2] = target: Sodium channel protein type 10 subunit alpha (Rattus norvegicus) (UniProt Q62968); experiment: Blockade of Nav1.8 channel in rat dorsal root ganglion neurons assessed as inhibition of TTX-R current at 0.3 uM by whole cell patch clamp technique; assay type: tissue-based
Method in brief: (§1)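 Whole-cell voltage clamp of TTX-resistant currents in dissociated rat DRG neurons. Pipette (mM): CsF 135, NaCl 5, CsCl 10, EGTA 5, HEPES 10, pH 7.2. Bath (mM): NaCl 22, choline Cl 110, CaCl2 1.8, MgCl2 0.8, HEPES 10, glucose 5, pH 7.4. Inactivated-state protocol with pre-pulse at V1/2 (−40 mV). Mean ± SEM of two to six determinations.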

[3] = target: T1, Sodium channel protein type 10 subunit alpha (Homo sapiens, UniProt Q9Y5Y9); experiment: Inhibition of human recombinant Nav1.8 channel expressed in HEK293 cells at 0.1 uM by whole cell voltage clamp technique; assay type: cell-based
Method in brief: (§2)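 HEK293 cells stably expressing recombinant human sodium channels, grown in high-glucose DMEM, 10% FBS, 2 mM sodium pyruvate, G418. Whole-cell voltage clamp; pipettes 0.8–2.5 MΩ; internal (mM) 135 CsF, 10 CsCl, 5 EGTA, 5 NaCl, 10 HEPES, pH 7.3 with CsOH. Holding pre-pulse set at midpoint of steady-state inactivation for each subtype.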

[4] = target: Sodium channel protein type 10 subunit alpha (Rattus norvegicus) (UniProt Q62968); experiment: Blockade of Nav1.8 channel in rat dorsal root ganglion neurons assessed as inhibition of TTX-R current at 0.1 uM by whole cell patch clamp technique; assay type: tissue-based; method in brief: as §1
[5] = target: T1, Sodium channel protein type 10 subunit alpha; experiment: Inhibition of human recombinant Nav1.8 channel expressed in HEK293 cells at 0.3 uM by whole cell voltage clamp technique; assay type: cell-based; method in brief: as §2
[6] = target: Sodium channel protein type 10 subunit alpha (Rattus norvegicus) (UniProt Q62968); experiment: Blockade of Nav1.8 channel in rat dorsal root ganglion neurons assessed as inhibition of TTX-R current at 1 uM by whole cell patch clamp technique; assay type: tissue-based; method in brief: as §1
[7] = target: T1, Sodium channel protein type 10 subunit alpha; experiment: Inhibition of human recombinant Nav1.8 channel expressed in HEK293 cells at 1 uM by whole cell voltage clamp technique; assay type: cell-based; method in brief: as §2
[8] = target: Sodium channel protein type 2 subunit alpha (Homo sapiens, UniProt Q99250); experiment: Inhibition of human recombinant Nav1.2 channel expressed in HEK293 cells by whole cell voltage clamp technique; assay type: cell-based
Method in brief: (§3)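 HEK293 cells stably expressing recombinant human sodium channels, grown in high-glucose DMEM, 10% FBS, 2 mM sodium pyruvate, G418. Holding pre-pulse set at midpoint of steady-state inactivation for each subtype.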

[9] = system: Rattus norvegicus; experiment: Analgesic activity in po dosed Sprague-Dawley rat assessed as attenuation of mechanical allodynia in chung model of neuropathic pain; assay type: functional
[10] = Volume of distribution at steady state in Sprague-Dawley rat at 10 mg/kg; assay type: ADME, organism-based; design: dose 10 mg/kg; conditions: in vivo, read-out: Vdss
Method in brief: (§4)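 Rat pharmacokinetics after administration at 10 mg/kg in 10% DMSO/PEG400.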

[11] = Ratio of drug level in brain to plasma in Sprague-Dawley rat; assay type: ADME; conditions: Sprague-Dawley, brain and plasma
[12] = system: Rattus norvegicus; experiment: Analgesic activity in po dosed Sprague-Dawley rat by edge test; assay type: functional
Method in brief: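 Balance test: rats placed on 0.5-cm-thick edges of a 40 × 40 × 36 cm plexiglass box, must pull up onto the edge and avoid falling; cut-off 2 min. Groups of at least six rats.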

[13] = Cmax in Sprague-Dawley rat at 10 mg/kg, po; assay type: ADME, organism-based; design: dose 10 mg/kg, route oral; conditions: in vivo; method in brief: as §4
[14] = target: T1, Sodium channel protein type 10 subunit alpha; experiment: Inhibition of human recombinant Nav1.8 channel expressed in HEK293 cells by whole cell voltage clamp technique; assay type: cell-based; method in brief: as §2
[15] = target: Sodium channel protein type 5 subunit alpha (Homo sapiens, UniProt Q14524); experiment: Inhibition of human recombinant Nav1.5 channel expressed in HEK293 cells by whole cell voltage clamp technique; assay type: cell-based; method in brief: as §3
[16] = Plasma clearance in Sprague-Dawley rat at 10 mg/kg; assay type: ADME, organism-based; design: dose 10 mg/kg; method in brief: as §4
[17] = target: Sodium channel protein type 10 subunit alpha (Rattus norvegicus, UniProt Q62968); experiment: Blockade of Nav1.8 channel in rat dorsal root ganglion neurons assessed as inhibition of TTX-R current by whole cell patch clamp technique; assay type: tissue-based; method in brief: as §1
[18] = system: Rattus norvegicus; experiment: Analgesic activity in po dosed Sprague-Dawley rat by rotarod test; assay type: functional
Method in brief: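 Accelerating rotorod: after 30-min acclimation, rats placed on 9-cm rod ramping 0–20 rpm over 60 s; latency to fall recorded, maximum 60 s; three training sessions per rat. Groups of at least six rats; mean ± SEM.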

[19] = Oral bioavailability in Sprague-Dawley rat at 10 mg/kg; assay type: ADME, organism-based; conditions: in vivo; method in brief: as §4
[20] = system: Rattus norvegicus; experiment: Effect on locomotor activity in po dosed Sprague-Dawley rat; assay type: functional
Method in brief: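 Open-field locomotor activity recorded with photobeam activity monitors during the light cycle; groups of at least six rats, mean ± SEM.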

[21] = target: T1, Sodium channel protein type 10 subunit alpha; experiment: Inhibition of human recombinant Nav1.8 channel expressed in HEK293 cells at 0.03 uM by whole cell voltage clamp technique; assay type: cell-based; method in brief: as §2
[22] = target: Sodium channel protein type 10 subunit alpha (Rattus norvegicus) (UniProt Q62968); experiment: Blockade of Nav1.8 channel in rat dorsal root ganglion neurons assessed as inhibition of TTX-R current at 3 uM by whole cell patch clamp technique; assay type: tissue-based; method in brief: as §1

Sequence of Sodium channel protein type 10 subunit alpha (Mus musculus, UniProt Q6QIY3) (Q6QIY3 whole entry): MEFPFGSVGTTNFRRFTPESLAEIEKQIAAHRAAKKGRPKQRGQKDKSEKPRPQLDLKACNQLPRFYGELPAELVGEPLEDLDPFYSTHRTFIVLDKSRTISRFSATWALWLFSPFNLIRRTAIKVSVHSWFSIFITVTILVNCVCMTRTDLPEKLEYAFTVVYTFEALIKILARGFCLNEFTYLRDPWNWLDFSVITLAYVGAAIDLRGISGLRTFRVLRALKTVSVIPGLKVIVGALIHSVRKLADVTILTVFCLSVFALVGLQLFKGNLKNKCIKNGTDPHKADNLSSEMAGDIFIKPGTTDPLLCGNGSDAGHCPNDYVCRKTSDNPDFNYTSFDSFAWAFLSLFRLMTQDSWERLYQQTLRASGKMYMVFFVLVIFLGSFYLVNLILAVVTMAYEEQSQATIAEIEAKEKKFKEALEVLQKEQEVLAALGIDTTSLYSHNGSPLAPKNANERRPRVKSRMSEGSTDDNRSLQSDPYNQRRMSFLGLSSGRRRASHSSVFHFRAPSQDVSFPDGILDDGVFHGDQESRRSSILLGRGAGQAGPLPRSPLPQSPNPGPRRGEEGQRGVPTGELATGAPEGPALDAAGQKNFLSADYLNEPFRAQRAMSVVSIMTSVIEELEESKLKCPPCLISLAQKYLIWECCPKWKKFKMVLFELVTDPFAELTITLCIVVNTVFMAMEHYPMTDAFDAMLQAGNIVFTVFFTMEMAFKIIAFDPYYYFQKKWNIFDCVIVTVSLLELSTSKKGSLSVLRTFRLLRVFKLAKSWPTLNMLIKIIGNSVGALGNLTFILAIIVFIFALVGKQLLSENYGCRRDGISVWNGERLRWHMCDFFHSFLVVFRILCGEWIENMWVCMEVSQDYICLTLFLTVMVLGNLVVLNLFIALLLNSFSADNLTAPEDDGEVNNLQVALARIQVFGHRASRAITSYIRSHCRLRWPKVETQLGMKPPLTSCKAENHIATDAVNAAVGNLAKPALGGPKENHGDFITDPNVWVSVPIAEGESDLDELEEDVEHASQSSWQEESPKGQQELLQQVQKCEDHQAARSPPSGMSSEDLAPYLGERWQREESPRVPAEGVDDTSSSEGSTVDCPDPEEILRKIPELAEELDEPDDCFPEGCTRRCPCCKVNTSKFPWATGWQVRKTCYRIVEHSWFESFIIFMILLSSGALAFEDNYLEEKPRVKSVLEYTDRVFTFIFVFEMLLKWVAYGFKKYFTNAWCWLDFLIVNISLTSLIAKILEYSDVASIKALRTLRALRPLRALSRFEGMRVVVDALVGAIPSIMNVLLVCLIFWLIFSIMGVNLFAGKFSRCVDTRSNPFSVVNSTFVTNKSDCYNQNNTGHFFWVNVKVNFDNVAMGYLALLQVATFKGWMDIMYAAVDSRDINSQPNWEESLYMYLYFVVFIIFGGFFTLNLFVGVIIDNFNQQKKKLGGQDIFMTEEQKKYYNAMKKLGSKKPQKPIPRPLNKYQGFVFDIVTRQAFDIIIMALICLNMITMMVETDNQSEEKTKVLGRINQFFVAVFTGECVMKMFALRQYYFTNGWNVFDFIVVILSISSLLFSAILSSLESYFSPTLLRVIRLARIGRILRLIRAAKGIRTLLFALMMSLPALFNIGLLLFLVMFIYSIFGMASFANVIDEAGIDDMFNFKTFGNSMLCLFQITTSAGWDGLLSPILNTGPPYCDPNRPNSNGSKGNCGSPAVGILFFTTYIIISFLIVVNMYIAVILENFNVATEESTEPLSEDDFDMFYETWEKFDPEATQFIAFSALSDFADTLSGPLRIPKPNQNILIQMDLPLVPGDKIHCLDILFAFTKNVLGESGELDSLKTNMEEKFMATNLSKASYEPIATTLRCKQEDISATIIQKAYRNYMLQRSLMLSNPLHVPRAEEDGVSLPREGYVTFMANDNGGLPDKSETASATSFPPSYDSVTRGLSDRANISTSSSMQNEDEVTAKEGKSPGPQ
Sequence of Sodium channel protein type 10 subunit alpha (Rattus norvegicus) (Q62968 whole entry, looked up): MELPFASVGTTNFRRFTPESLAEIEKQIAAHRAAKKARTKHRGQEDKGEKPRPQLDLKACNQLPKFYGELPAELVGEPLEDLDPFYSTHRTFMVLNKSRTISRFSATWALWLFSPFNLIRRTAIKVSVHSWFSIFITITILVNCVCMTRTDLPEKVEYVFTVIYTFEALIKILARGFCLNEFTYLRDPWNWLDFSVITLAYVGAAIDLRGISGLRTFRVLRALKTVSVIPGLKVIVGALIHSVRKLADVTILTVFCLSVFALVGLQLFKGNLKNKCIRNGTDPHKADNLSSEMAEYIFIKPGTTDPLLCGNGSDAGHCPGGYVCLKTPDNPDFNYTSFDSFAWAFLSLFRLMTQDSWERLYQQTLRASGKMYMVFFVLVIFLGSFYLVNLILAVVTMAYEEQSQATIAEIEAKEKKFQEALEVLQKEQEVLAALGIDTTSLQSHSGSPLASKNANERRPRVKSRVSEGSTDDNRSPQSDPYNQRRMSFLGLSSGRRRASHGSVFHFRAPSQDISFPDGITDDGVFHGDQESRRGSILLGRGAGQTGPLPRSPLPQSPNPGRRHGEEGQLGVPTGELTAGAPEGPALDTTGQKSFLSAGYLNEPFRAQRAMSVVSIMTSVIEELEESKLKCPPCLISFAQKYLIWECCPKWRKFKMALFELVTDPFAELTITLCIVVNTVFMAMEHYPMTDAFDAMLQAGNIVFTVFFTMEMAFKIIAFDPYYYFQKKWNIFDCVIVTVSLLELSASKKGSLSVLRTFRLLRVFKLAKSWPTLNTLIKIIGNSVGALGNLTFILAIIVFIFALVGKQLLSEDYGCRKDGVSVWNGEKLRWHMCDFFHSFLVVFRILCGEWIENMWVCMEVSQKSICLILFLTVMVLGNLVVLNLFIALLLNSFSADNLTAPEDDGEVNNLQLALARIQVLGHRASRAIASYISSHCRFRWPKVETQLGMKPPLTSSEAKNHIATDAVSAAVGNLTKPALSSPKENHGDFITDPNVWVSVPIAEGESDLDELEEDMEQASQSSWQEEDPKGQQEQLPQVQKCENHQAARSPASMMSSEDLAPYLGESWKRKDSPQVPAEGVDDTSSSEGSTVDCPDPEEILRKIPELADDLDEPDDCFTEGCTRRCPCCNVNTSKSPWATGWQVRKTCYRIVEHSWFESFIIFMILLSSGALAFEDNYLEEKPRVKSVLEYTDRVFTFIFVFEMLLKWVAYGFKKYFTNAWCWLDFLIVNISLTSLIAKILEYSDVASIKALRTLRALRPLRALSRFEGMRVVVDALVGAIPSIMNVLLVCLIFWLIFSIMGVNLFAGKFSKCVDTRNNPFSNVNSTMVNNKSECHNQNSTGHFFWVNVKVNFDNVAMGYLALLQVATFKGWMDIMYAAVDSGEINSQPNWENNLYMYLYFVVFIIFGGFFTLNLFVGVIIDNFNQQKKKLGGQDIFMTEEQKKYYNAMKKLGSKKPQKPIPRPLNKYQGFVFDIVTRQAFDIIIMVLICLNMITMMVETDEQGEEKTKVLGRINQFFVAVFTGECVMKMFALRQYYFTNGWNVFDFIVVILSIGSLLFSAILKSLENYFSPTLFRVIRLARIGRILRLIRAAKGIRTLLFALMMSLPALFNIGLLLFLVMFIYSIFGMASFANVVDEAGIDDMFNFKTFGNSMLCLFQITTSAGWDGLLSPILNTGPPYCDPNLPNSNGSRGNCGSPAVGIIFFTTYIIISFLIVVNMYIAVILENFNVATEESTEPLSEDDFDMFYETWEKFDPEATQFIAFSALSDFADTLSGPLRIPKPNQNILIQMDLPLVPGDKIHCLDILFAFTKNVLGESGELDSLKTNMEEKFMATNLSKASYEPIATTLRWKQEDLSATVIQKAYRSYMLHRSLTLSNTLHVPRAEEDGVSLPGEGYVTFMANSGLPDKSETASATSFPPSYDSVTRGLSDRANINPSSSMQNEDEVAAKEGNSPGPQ
Sequence of Sodium channel protein type 10 subunit alpha (Rattus norvegicus, UniProt Q62968) (Q62968 whole entry): as the sequence (Q62968 whole entry, looked up) above

## O=C(NCCN1CCCCC1)c1ccc(-c2ccc(Cl)cc2)o1
[1]
  IC50: 900 nM
[2]
  inhibition: 59%
[3]
  inhibition: 29%

## O=C(c1ccc(-c2ccc(Cl)cc2)o1)N1CCOCC1
[1]
  IC50: 32000 nM

## CN1CCN(C(=O)c2ccc(-c3ccc(Oc4ccccc4)cc3)o2)CC1
[4]
  inhibition: 55%
[5]
  inhibition: 87%
[3]
  inhibition: 35%
[6]
  inhibition: 90%

## CN(C)c1ccc(-c2ccc(C(=O)N3CCN(C4CCCCC4)CC3)o2)cc1
[7]
  inhibition: 65%

## O=C(NCCCN1CCCCC1)c1ccc(-c2ccc(Cl)cc2)o1
[1]
  IC50: 1600 nM
[2]
  inhibition: 52%

## O=C(c1ccc(-c2ccc(Cl)cc2)o1)N1CCN(C2CCCCC2)CC1
[8]
  IC50: 350 nM
[9]
  ED50: 37 µmol/kg
[1]
  IC50: 1000 nM
[10]
  Vd: 7.8 L/kg
[11]
  Kp: 9
[12]
  ED50: > 300 µmol/kg
[13]
  Cmax: 470 ng/mL
[14]
  IC50: 300 nM
[15]
  IC50: 2300 nM
[5]
  inhibition: 58%
[16]
  clearance: 45 mL/min/kg
[17]
  IC50: 390 nM
[2]
  inhibition: 50%
[18]
  ED50: > 300 µmol/kg
[19]
  bioavailability: 48%
[20]
  ED50: > 300 µmol/kg

## C[C@@H](NC(=O)c1ccc(-c2ccc(Cl)cc2)o1)C(=O)N1CCN(CCCOc2ccc(C(=O)C3CC3)cc2)CC1
[14]
  IC50: 1000 nM

## O=C(c1ccc(-c2ccc(Oc3ccccc3)cc2)o1)N1CCN(C2CCCCC2)CC1
[5]
  inhibition: 93%
[21]
  inhibition: 68%
[6]
  inhibition: 67%

## O=C(c1ccc(-c2cccc(Cl)c2)o1)N1CCN(C2CCCCC2)CC1
[7]
  inhibition: 80%
[3]
  inhibition: 22%

## CN1CCN(C(=O)c2ccc(-c3ccc(Cl)cc3)o2)CC1
[1]
  IC50: 9900 nM
[22]
  inhibition: 31%

## O=C(c1ccc(-c2ccc(OC(F)(F)F)cc2)o1)N1CCN(C2CCCCC2)CC1
[5]
  inhibition: 89%
[3]
  inhibition: 42%

Reference: ChEMBL document CHEMBL1150418, “Discovery of potent furan piperazine sodium channel blockers for treatment of neuropathic pain” (Bioorg Med Chem, 2008)
